# Rows were chosen to be rich in hits. Some 7.1% of all compounds tested hit in one or more screens of this group.
# PTEN del growth: growth suppressors of cells with PTEN tumor suppressor deletion; HCT116 PTEN-null viability, CellTiter-Glo, 60 h; active compounds read low; viability, % at 10 µM; 140,000 compounds, 1.2% hits;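 active = viability at or below a set limit, 4 SD under the median of all tested compounds, cut at about 3.7% in these data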;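 also: PTEN knockout HCT116 line with beta catenin targeted HCT116 as companion control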
# HUVEC prolif 384: blocks proliferation of human endothelial cells. HUVEC proliferation, CellTiter-Glo luminescence, 72 h; active compounds read low. viability, % at 10 µM (by protocol). 86,000 compounds, 1.1% hits. AID 648;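 active = viability at or below 30%; inactive = viability above 30%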;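 also: 100% = median luminescence of DMSO-only cell control wells on each plate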
# H69AR inhibit: blocks growth of human H69AR lung tumor cells; H69AR lung tumor viability, ATP luminescence, 72 h; active compounds read low; viability, % at 10 µM; 85,000 compounds, 6% hits;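 active = viability at or below 40%; inactive = viability above 40%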;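 also: multidrug resistant small cell line overexpressing MRP-1 efflux transporter; 100% = mean luminescence of untreated control wells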
# Fibroblast inh: blocks proliferation of human lung fibroblasts; LL 47 human lung fibroblast viability, ATP luminescence; active compounds read low; viability, % at 10 µM; 85,000 compounds, 1.1% hits;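 active = viability at or below 50% in the single dose screen; inactive = viability above 50%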;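 also: compound exposure lasted 72 h before the ATP readout; 100% = median luminescence of untreated cell-only wells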
#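 Benchmarks: Cell-only wells, no compound | Test system: LL 47 human lung fibroblasts, passage 12 or lower | Input: 1,150 cells/well | Measured by: CellTiter-Glo luminescence measuring cellular ATP | Medium: IMEM, 15% FBS supplement | Schedule: Overnight attachment after seeding, then 72 h compound exposure at 37 °C | Doses: Compound addition at 0.1% DMSO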
# Cav3 T inh: inhibitors of human Cav3.2 T-type calcium channel; O95180; Cav3.2-expressing cells, Fluo-4 calcium fluorescence FDSS; active compounds read low; B-score at 10 µM; 100,000 compounds, 4% hits; AID 449739;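 active = single-dose well whose peak fluorescence ratio is a statistical outlier from its plate by either plate-standardised score or position-corrected B-score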
# HCT116 bCat-KO: beta-catenin-lacking colon tumor cell growth suppression; HCT116 beta-catenin knockout viability, CellTiter-Glo, 60 h; active compounds read low; viability, % at 10 µM; 140,000 compounds, 1.5% hits;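 active = viability at or under a set limit, the compound median less 4 SD, cut at about 6% in these data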;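 also: 0% = Hyamine 1622 control at 20 µM and 100% = untreated cell control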
# Numbers without * were called inactive; . = no result given.
SMILES,PTEN del growth,HUVEC prolif 384,H69AR inhibit,Fibroblast inh,Cav3 T inh,HCT116 bCat-KO
COc1ccc(-c2noc(CCC(N)=O)n2)cc1OC,103,97,99,102,0.83,92
O=C(CSc1nc(C2CC2)nc2ccccc12)N1c2ccccc2Sc2ccccc21,65,.,.,.,.,70
COc1ccc(OC)c2sc(N3CCCCC3)nc12,112,94,80,46*,-0.067,91
CCCCC(=O)NS(=O)(=O)c1ccc(NS(C)(=O)=O)cc1,108,.,.,.,.,92
Cc1ccsc1/C=C/C1=Cc2c(sc(NC(=O)CSc3n[nH]c(N)n3)c2C#N)C(C)(C)C1,74,15*,1.7*,89,0.16,75
CCOc1cc(/C=N/N=C(/N)c2nonc2N)cc(Br)c1OCc1ccc(Cl)cc1,108,22*,18*,29*,-0.12,100
CCN(CC)c1ccc2c(C)c(-c3ccc(N)cc3)c(=O)oc2c1,85,79,51,97,.,88
CCOc1ccc(-c2[nH]ncc2-c2csc(C)n2)c(O)c1,70,.,.,.,.,82
COc1ccc(S(=O)(=O)Nc2ccc(S(=O)(=O)N3CCCCC3)cc2)cc1,83,96,90,.,-6.6*,76
CCOc1ccccc1NC(=O)c1ccccc1-c1nc(-c2ccccc2OC)no1,72,74,68,100,-4.7*,75
CCn1c(COc2ccc(Cl)cc2)nnc1SCc1nc2ccccc2[nH]1,40,88,4.4*,91,-1.9,38
CCCCNc1cc(C)nc(NCc2ccccc2)n1,1.5*,4.4*,9.9*,53,-3.5,1.3*
O=c1cc(O)c2c(=O)n(-c3ccccc3)c3c(c2o1)CCCCCC3,104,.,.,.,.,94
O=C(Nc1ccc2oc(Cc3ccc(Cl)cc3)nc2c1)c1cccnc1,59,80,36*,92,0.053,56
CC(=O)c1ccccc1OCC(O)CN1CCN(C(c2ccccc2)c2ccccc2)CC1 (centres undefined),37,69,9.8*,77,-7.1*,38
O=C(c1cc2nc(-c3ccco3)cc(C(F)(F)F)n2n1)N1CCN(Cc2ccccc2)CC1,77,92,106,101,-1.2,79
Cc1csc(=Nc2cccnc2)n1CC1CCCCC1,88,.,.,.,.,80
CC(C)=CCOc1ccc([C@@H]2COc3c(ccc4c3C=CC(C)(C)O4)C2)c(O)c1,.,.,.,.,0.33,.
Cc1cccc(OCCCN2CCCCCC2)c1,90,106,83,105,0.057,97
COc1ccccc1N1CCN(CC(O)COc2ccc3c(c2)CCC3)CC1 (centres undefined),74,74,74,87,-6.1*,70
COc1ccc(C)cc1NC(=O)CN1CCN(C/C=C/c2ccccc2)CC1,72,.,.,.,-2.7,73
O=S(=O)(Nc1nc2ccccc2nc1N1CCN(c2ccccc2F)CC1)c1ccc(Cl)cc1,74,57,62,102,-5.7*,77
CCOc1ccc(NC(=NCc2ccc3c(c2)OCO3)SC2CC(=O)N(c3ccc(C(=O)O)cc3)C2=O)cc1 (centres undefined),85,.,.,.,.,89
Cc1ccc(S(=O)(=O)N2CCN(Cc3nc4ccccc4[nH]3)CC2)cc1C,91,101,35*,92,-5.2,83
COc1cc(C(=O)OCC(=O)c2cc(C)n(C)c2C)cc(OC)c1OC,35,64,24*,67,1.7,29
SMILES,PTEN del growth,HUVEC prolif 384,H69AR inhibit,Fibroblast inh,Cav3 T inh,HCT116 bCat-KO
CC1=C(C)C(=O)C(CCCCC#CCCCC#CCO)=C(C)C1=O,76,74,41,81,-4.1*,79
CCCn1c(NC(=O)c2ccc(Br)cc2)nc2ccccc21,62,74,32*,66,0.56,63
COc1ccc(C2(CNC(=O)c3ccc(OCC(C)C)cc3)CCOCC2)cc1,75,.,.,.,.,81
O=C(Cc1ccc(-n2c(=O)[nH]c3ccsc3c2=O)cc1)N1CCN(c2ccc(Cl)cc2)CC1,91,.,.,.,.,91
Cc1ccc(S(=O)(=O)Nc2ccc(-c3csc(-c4ccccc4)n3)cc2)cc1,2.4*,.,.,.,.,2.7*
COC(=O)C(O)(CC(=O)Nc1ccc(Cl)cc1Cl)C(F)(F)F (centres undefined),98,88,89,99,-0.045,94
